Active and inactive are the calls of the source. No cut-off for these calls is given here.
Columns and labels:
MGC-803 [1] = test: Antiproliferative activity against human MGC-803 cells assessed as reduction in cell viability incubated for 48 hrs by MTT assay; format: functional, cell-based; conditions: MGC-803, 48 h
Summary of the method: (§1)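 MTT assay. Compound added 24 h after seeding and left for 48 h. MTT was then added for 4 h at 37 °C, formazan dissolved in DMSO and absorbance read at 490 nm. IC50 calculated from three independent experiments.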

HCT-116 = test: Antiproliferative activity against human HCT-116 cells assessed as reduction in cell viability incubated for 48 hrs by MTT assay; format: functional, cell-based; conditions: HCT-116, 48 h
Summary of the method: as §1, with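 “assay. 5,000 cells per well in RPMI-1640 with 10% FBS and penicillin/streptomycin at 37 °C, 5% CO2.” for “assay.”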

SGC-7901 [2] = test: Antiproliferative activity against human SGC-7901 cells assessed as reduction in cell viability incubated for 48 hrs by MTT assay; format: functional, cell-based; conditions: SGC-7901, 48 h
Summary of the method: as §1, with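 “assay. 5,000 cells per well in RPMI-1640 with 10% FBS and penicillin/streptomycin at 37 °C, 5% CO2.” for “assay.”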

[3] = Antiproliferative activity against human SGC-7901 cells assessed as reduction in cell viability at 60 nmol/L incubated for 48 hrs by MTT assay relative to control; format: functional; conditions: SGC-7901, 48 h
Summary of the method: (§2)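 MTT viability in gastric cell lines grown in RPMI-1640 with 10% FBS at 37 °C, 5% CO2. Compound at 20, 40 and 60 nM for 48 h, starting 24 h after seeding 5,000 cells per well. MTT for 4 h, formazan dissolved in DMSO, absorbance at 490 nm. Inhibition expressed relative to control.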

GES1 = test: Cytotoxicity against human GES1 cells assessed as reduction in cell viability at 60 nmol/L incubated for 48 hrs by MTT assay; format: functional; conditions: GES1, read-out: INH; summary of the method: as §2
MGC-803 [4] = test: Inhibition of tubulin polymerization in human MGC-803 cells assessed as increase in multiple nucleus formation at 20 to 60 nmol/L by DAPI staining based microscopic analysis; format: cell-based; conditions: dose 20-60 nmol/L
Summary of the method: (§3)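 Cells cultured in RPMI-1640 with 10% FBS at 37 °C, 5% CO2, treated 48 h with 20, 40 and 60 nM; stained for β-tubulin (green) and nuclei (blue) and examined by microscopy.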

SGC-7901 [5] = test: Inhibition of tubulin polymerization in human SGC-7901 cells assessed as decrease in microtubule formation at 20 to 60 nmol/L by DAPI staining based microscopic analysis; format: cell-based; conditions: dose 20-60 nmol/L; summary of the method: as §3
SGC-7901 [6] = test: Inhibition of tubulin polymerization in human SGC-7901 cells assessed as increase in multiple nucleus formation at 20 to 60 nmol/L by DAPI staining based microscopic analysis; format: cell-based; conditions: dose 20-60 nmol/L; summary of the method: as §3
MGC-803 [7] = test: Inhibition of colony formation in human MGC-803 cells at 20 to 60 nM incubated for 7 days by crystal violet staining based assay; format: functional, cell-based; conditions: dose 20-60 nM, time 7.0 day
Summary of the method: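 Cells maintained in RPMI-1640 with 10% FBS at 37 °C, 5% CO2; incubated with 20, 40 and 60 nM for 7 days before colony counting.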

MGC-803 [8] = test: Induction of cell cycle arrest in human MGC-803 cells assessed as downregulation of Cyclin B1 at 20 to 60 nM incubated for 48 hrs by Western blot analysis; format: functional, cell-based; conditions: dose 20-60 nM
Summary of the method: (§4)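 Cells grown in RPMI-1640 with 10% FBS, penicillin/streptomycin at 37 °C, 5% CO2. Exposure to 20, 40 or 60 nM for 48 h alongside DMSO control. Lysates denatured, resolved by SDS-PAGE, transferred to PVDF, blocked, then probed with primary and secondary antibodies.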

SGC-7901 [9] = test: Induction of cell cycle arrest in human SGC-7901 cells assessed as downregulation of Cyclin B1 at 20 to 60 nM incubated for 48 hrs by Western blot analysis; format: functional, cell-based; conditions: dose 20-60 nM; summary of the method: as §4
MGC-803 [10] = test: Activation of Hippo signaling pathway in human […] cells assessed as increase in LATS phosphorylation at 20 to 60 nM incubated for 48 hrs by Western blot analysis; format: cell-based; conditions: filed as activator, dose 20-60 nM
Summary of the method: (§5)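 Western blot on gastric cancer cells exposed to compound or DMSO at 20, 40 and 60 nM for 48 h. Cells were lysed, then the denatured lysates were separated by SDS-PAGE and transferred to PVDF. Membranes were blocked and probed with primary and then secondary antibodies. Hippo pathway proteins were detected.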

MGC-803 [11] = test: Cytotoxicity against human MGC-803 cells harboring SiYAP assessed as increase in cell viability at 20 to 60 nM incubated for 48 hrs by MTT assay; format: cell-based; conditions: mgc-803, 48 h, 0.06 µM, dose 20-60 nM
SGC-7901 [12] = test: Activation of Hippo signaling pathway in human SGC-7901 cells assessed as downregulation of YAP at 20 to 60 nM incubated for 48 hrs by Western blot analysis; format: cell-based; conditions: filed as activator, dose 20-60 nM; summary of the method: as §5
SGC-7901 [13] = test: Activation of Hippo signaling pathway in human SGC-7901 cells assessed as increase in LATS phosphorylation at 20 to 60 nM incubated for 48 hrs by Western blot analysis; format: cell-based; conditions: filed as activator, dose 20-60 nM; summary of the method: as §5
SGC-7901 [14] = test: Activation of Hippo signaling pathway in human SGC-7901 cells assessed as downregulation of TEAD at 20 to 60 nM incubated for 48 hrs by Western blot analysis; format: cell-based; conditions: filed as activator, dose 20-60 nM; summary of the method: as §5
SGC-7901 [15] = test: Activation of Hippo signaling pathway in human SGC-7901 cells assessed as decrease in c-MYC expression incubated for 48 hrs by Western blot analysis; format: cell-based; conditions: filed as activator, dose 20-60 nM; summary of the method: as §5
SGC-7901 [16] = test: Cytotoxicity against human SGC-7901 cells harboring SiYAP assessed as increase in cell viability at 20 to 60 nM incubated for 48 hrs by MTT assay; format: cell-based; conditions: sgc-7901, 48 h, 0.06 µM, dose 20-60 nM
MGC-803 [17] = test: Induction of apoptosis in human MGC-803 cells assessed as upregulation of t-Bid at 20 to 60 nM incubated for 48 hrs by Western blot analysis; format: functional, cell-based; conditions: dose 20-60 nM
Summary of the method: (§6)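 Western blot on MGC-803 and SGC-7901 cells given 20, 40 and 60 nM compound or DMSO for 48 h. Denatured lysates were run on SDS-PAGE and transferred to PVDF, then probed with primary and secondary antibodies to detect apoptosis-related proteins.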

MGC-803 [18] = test: Induction of apoptosis in human MGC-803 cells assessed as downregulation of Bcl-xl at 20 to 60 nM incubated for 48 hrs by Western blot analysis; format: functional, cell-based; conditions: dose 20-60 nM; summary of the method: as §6
MGC-803 [19] = test: Induction of apoptosis in human MGC-803 cells assessed as upregulation of Bax at 20 to 60 nM incubated for 48 hrs by Western blot analysis; format: functional, cell-based; conditions: dose 20-60 nM; summary of the method: as §6
MGC-803 [20] = test: Induction of apoptosis in human MGC-803 cells assessed as increase in caspase-3 cleavage at 20 to 60 nM incubated for 48 hrs by Western blot analysis; format: functional, cell-based; conditions: dose 20-60 nM; summary of the method: as §6
MGC-803 [21] = test: Induction of apoptosis in human MGC-803 cells assessed as increase in PARP cleavage at 20 to 60 nM incubated for 48 hrs by Western blot analysis; format: functional, cell-based; conditions: dose 20-60 nM; summary of the method: as §6
SGC-7901 [22] = test: Induction of apoptosis in human SGC-7901 cells assessed as downregulation of XIAP at 20 to 60 nM incubated for 48 hrs by Western blot analysis; format: functional, cell-based; conditions: dose 20-60 nM; summary of the method: as §6
MGC-803 [23] = test: Induction of apoptosis in human MGC-803 cells assessed as late apoptotic cells at 60 nM incubated for 48 hrs by annexin V-FITC and PI staining based flow cytometry analysis (reference value: 4.1 %); format: functional
MGC-803 [24] = test: Induction of apoptosis in human MGC-803 cells assessed as fragmentation of cells at 20 to 60 nM; format: functional, cell-based; conditions: dose 20-60 nM

Compound COc1ccc(CN(C(=O)CSc2nc3ccccc3s2)c2cc(OC)c(OC)c(OC)c2)cc1O has an IC50 (MGC-803 [1]) of 35 nM, an IC50 (HCT-116) of 182 nM and an IC50 (SGC-7901 [2]) of 49 nM. For the same compound, the inhibition at 0.06 µM [3] was 63%, the inhibition at 0.06 µM (GES1) was under 20% and the Activity (MGC-803 [4]) was “Active”. For the same compound, the Activity (SGC-7901 [5]) was “Active”, the Activity (SGC-7901 [6]) was “Active” and the Activity (MGC-803 [7]) was “Active”. The Activity (MGC-803 [8]) was “Active”, the Activity (SGC-7901 [9]) was “Active” and the Activity (MGC-803 [10]) was “Active”. For the same compound, the Activity (MGC-803 [11]) was “Non-Toxic”, the Activity (SGC-7901 [12]) was “Active” and the Activity (SGC-7901 [13]) was “Active”. For the same compound, the Activity (SGC-7901 [14]) was “Active”, the Activity (SGC-7901 [15]) was “Dose-dependent effect” and the Activity (SGC-7901 [16]) was “Non-Toxic”. For the same compound, the Activity (MGC-803 [17]) was “Active”, the Activity (MGC-803 [18]) was “Active” and the Activity (MGC-803 [19]) was “Active”. The Activity (MGC-803 [20]) was “Active”, the Activity (MGC-803 [21]) was “Active” and the Activity (SGC-7901 [22]) was “Active”. The Activity (MGC-803 [23]) was 30.4% and the Activity (MGC-803 [24]) was “Active”.

From ChEMBL document CHEMBL4765386, “Discovery of tertiary amide derivatives incorporating benzothiazole moiety as anti-gastric cancer agents in vitro via inhibiting tubulin polymerization and activating the Hippo signaling pathway” (Eur J Med Chem, 2020)
